Rows were chosen to be rich in hits. Some 1.5% of all compounds tested hit in one or more screens of this group.
APJ agonist = APJ receptor agonism | P35414 | CHO-K1 APJ PathHunter beta-arrestin, luminescence; 0% DMSO wells, 100% apelin | activation, % at 20 µM | 330,000 tested, 0.11% active | AID 2520;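 active = activation more than six SD over the plate average, tested at 20 µM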;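 also: 0% = DMSO alone and 100% = apelin-13 at 10 nM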
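system = engineered CHO-K1 APJ arrestin reporter cells | input = 1000 cells per well | timing = overnight seeding, 90 min compound at 25 °C, 1 h detection | measured by = enzyme-fragment complementation luminescence | read-out = beta-arrestin recruitment to APJ as agonist activity, luminescent signal | control set = negative DMSO alone, positive Apelin-13 at 10 nM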
CCR6 antag = CCR6 (human) receptor antagonism; inhibition, % at 20 µM; 340,000 tested, 0.49% active; P51684; CHO-K1 CCR6 PathHunter beta-arrestin, luminescence, CCL20-stimulated;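 active = compounds whose inhibition of the agonist-driven luminescence signal at 20 µM reaches about 50%, limit read from the data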;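 also: cells stimulated with CCL20 at 14 nM final; plate controls were DMSO with CCL20 for no effect and DMSO without agonist for full effect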
APJ antagonist = blocks the human apelin receptor APJ; inhibition, % at 20 µM; AID 2521; CHO-K1 APJ beta-arrestin complementation, luminescence; 330,000 tested, 0.32% active;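 active = inhibition above about 40% at 20 µM, limit read from the data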;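 also: cells challenged with 10 nM apelin-13 agonist together with compound; plate controls were apelin-13 plus DMSO wells for no effect and DMSO wells lacking apelin-13 for full effect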
CXCR6 block = inhibitors of human CXCR6 receptor. O00574. CHO-K1 PathHunter CXCR6 beta-arrestin, luminescence. inhibition, % at 20 µM. 360,000 tested, 0.36% active. AID 602244; in the data active = inhibition above about 34%, passing the limit was not always enough;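 also: antagonist mode with CXCL16 agonist at 10 nM final; 0% = 10 nM CXCL16 with DMSO and 100% = unstimulated wells without agonist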
EBI2 block = antagonists of human EBI2 receptor. AID 651636. inhibition, % at 5 µM. 360,000 tested, 0.81% active. EBI2 beta-arrestin recruitment, luminescence, 7a,25-OHC stimulated; in the data active = inhibition above about 38%;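 also: enzyme fragment complementation signal reports receptor beta-arrestin coupling in cells; 0% = agonist plus DMSO wells and 100% = wells without agonist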
Target sequence (P32249 whole entry, looked up, the tested form may be a part): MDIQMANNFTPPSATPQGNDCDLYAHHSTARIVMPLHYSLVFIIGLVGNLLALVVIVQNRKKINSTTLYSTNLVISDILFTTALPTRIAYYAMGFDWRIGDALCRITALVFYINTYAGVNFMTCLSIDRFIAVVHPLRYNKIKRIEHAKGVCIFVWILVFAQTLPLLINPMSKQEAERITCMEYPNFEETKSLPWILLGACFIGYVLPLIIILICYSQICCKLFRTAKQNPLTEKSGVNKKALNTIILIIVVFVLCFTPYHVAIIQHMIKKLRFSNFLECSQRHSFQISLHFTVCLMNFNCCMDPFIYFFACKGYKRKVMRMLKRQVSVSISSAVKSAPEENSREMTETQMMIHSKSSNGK
EBI2 conf = confirmation of human EBI2 receptor antagonists; 2,400 tested, 29% active; EBI2 beta-arrestin luminescence, 7a,25-OHC antagonism; inhibition, % at 5 µM; shares compounds with EBI2 block;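 active = inhibition of at least 50%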
EBI2 ag = EBI2 agonism counter-screen | shares compounds with EBI2 block | EBI2-expressing cells, agonist mode, luminescence, 60 min; 0% vehicle, 100% 7α,25-dihydroxycholesterol control | activation, % at 5 µM | 2,400 tested, under 10 active | AID 652000;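 active = activation of at least 50%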
bGal counter = counter-screen for EBI2 antagonists: E. coli beta-galactosidase inhibition; shares compounds with EBI2 block; purified beta-galactosidase, luminescent Galacton Star, 15 min; inhibition, % at 5 µM; 2,400 tested, 1% active; AID 652176;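 active = replicate-average signal at least 3 plate SD below neutral wells, shown as high inhibition, flagging enzyme-inhibiting false positives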;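 also: 0% = DMSO wells with enzyme and 100% = wells lacking enzyme; higher means stronger loss of beta-gal luminescence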
Numbers without * were called inactive; nt = no result given.

SMILES	APJ agonist	CCR6 antag	APJ antagonist	CXCR6 block	EBI2 block	EBI2 conf	EBI2 ag	bGal counter
CCN(CC)CCNC(=O)c1ccc(NC(=O)C2CC(=O)N(CCc3ccc(OC)c(OC)c3)C2)cc1 (configuration not stated)	-3	-7	24	-6	-16	nt	nt	nt
COc1ccccc1Cc1c(-c2ccc(C#N)cc2)nc2c3ccccc3ccn12	nt	nt	nt	2	43*	19	-1	7
CCOC(=O)c1c(NC(=O)C2=C(C)NC(=S)NC2c2ccc(F)cc2F)sc(C)c1C (configuration not stated)	-3	-4	-6	7	86*	45	-1	7
Cc1cccc(Oc2ncnc3oc(-c4ccccc4)cc23)c1C	-1	-7	-1	-9	67*	47	1	9
O=C1C=C(c2cccc(Cl)c2)C[C@@H](c2ccc(Cl)cc2)C1	-3	25	-5	2	53*	25	-2	-6
OC[C@@H]1CN(Cc2ccco2)C[C@H](n2cnc3c(NCc4ccncc4)ncnc32)O1	nt	nt	nt	2	-3	nt	nt	nt
O=C(/C=C/c1ccc(Br)cc1)N1CCN(Cc2ccccc2)CC1	4	6	10	-4	96*	85*	-1	-7
COc1ccc(/C=C/C(=O)NCCSCc2ccco2)cc1OC	-2	-1	11	0	-18	nt	nt	nt
COCCN1C(=O)c2cc(C(=O)Nc3ccc(C)c(F)c3)ccc2C1Nc1ccc(C)c(F)c1 (configuration not stated)	4	-3	-6	-10	86*	65*	-1	-14
Cc1ccc(CNC(=O)CCS(=O)(=O)Cc2ccc(C)cc2)cc1	4	17	17	0	-2	nt	nt	nt
Cc1ccc(C(=O)N2CCC3(CC2)Oc2ccc(Cl)cc2C(=O)C32CC(c3cccnc3)=NO2)s1 (configuration not stated)	-3	4	11	6	0	nt	nt	nt
CCOC(=O)C1=C(C)N(C)C(=O)NC1c1c(C)nn(-c2ccc(C)cc2)c1Cl (configuration not stated)	-3	10	2	3	-7	nt	nt	nt
COc1ccc(N2C(=O)CSC2c2ccccc2)cc1 (configuration not stated)	-4	7	16	-10	3	nt	nt	nt
O=C1CCN(Cc2ccccc2)C=C1c1ccc(Br)cc1	0	22	7	-8	84*	67*	-1	-6
O=C(CN(Cc1ccco1)C(=O)CCC(=O)Nc1ccccn1)NCc1ccccc1	-6	10	25	10	-4	nt	nt	nt
CCOC(=O)c1sc2nc(C)nc(SC(C)C(=O)N(C)c3ccccc3)c2c1C (configuration not stated)	-3	16	5	7	18	nt	nt	nt
COc1ccc([C@H]2CC(=O)C=C(c3ccc(OC)c(OC)c3)C2)cc1	-3	14	4	-5	46*	43	1	4
CCOc1ccc2nc(COC(=O)c3ccncc3)c(C(=O)c3ccccc3)[n+]([O-])c2c1	-3	9	12	2	45*	16	-2	-7
COc1ccc(CNC(=O)N2CCN(S(=O)(=O)c3ccc(C)cc3C)CC2)cc1	0	21	-11	-4	63*	39	-1	-17
CCN(CC)C(=O)c1cn(CCC#N)nc1-c1ccc2ccccc2c1	-4	9	19	-3	-8	nt	nt	nt
C[C@H](CO)N1C[C@H](C)[C@@H](CN(C)S(C)(=O)=O)Oc2c(NC(=O)C3CC3)cccc2C1=O	-2	-1	6	0	-7	nt	nt	nt
Cc1ccc(-c2nc3ccc(C)cn3c2Cc2cccc(Cl)c2)cc1	nt	nt	nt	31	35	nt	nt	nt
CCOc1ccc(C(=O)C2CCN(C(=O)c3ccc([N+](=O)[O-])cc3)CC2)cc1	1	-4	-28	-13	84*	53*	-1	-5
COC(=O)[C@@]12C[C@@H](CC(=O)NCCCCc3ccccc3)C(=O)N(Cc3ccc4c(c3)OCO4)C1=CCC(C)(C)C2	nt	nt	nt	nt	35*	10	-1	-9

From PubChem BioAssay
